What is called IC50 is the concentration at which inhibition is half-maximal.

In ChEMBL document CHEMBL1135864, “Novel amide-based inhibitors of inosine 5'-monophosphate dehydrogenase” (Bioorg Med Chem Lett, 2002) one finds IC50 data, which are given here for 40 molecules.

Structures are written as SMILES. A value given as a limit tells only on which side of the number the result lay.

Assay [1] has as its target T1, Inosine-5'-monophosphate dehydrogenase 2 (Homo sapiens, UniProt P12268). As to the kind of experiment: Inhibitory activity of compound was evaluated against the Inosine-5'-monophosphate dehydrogenase 2. An outline of the steps: (§1)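 Human type II IMPDH expressed in and purified from E. coli, used at 40 nM. Buffer was 0.1 M Tris, 0.1 M KCl, 3 mM EDTA pH 8.0 with 2 mM DTT and 400 µM IMP. Compounds were added from DMSO (final 2.5%), and the reaction was started with NAD (final 400 µM). After 2 h at 25 °C, NADH absorbance was read at 340 nm. IC50 was taken from a four-parameter logistic fit.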

For assay [2], the system named is CCRF-CEM. As to the kind of experiment: The human T-lymphoblast CEM cell (ATCC) proliferation inhibitory activity was determined. The class given is functional, cell-based. An outline of the steps: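 CEM human T-lymphoblasts were grown in RPMI 1640 with 10% heat-inactivated FBS and penicillin/streptomycin, then seeded at 3000 cells/well with 0.5% DMSO. Compounds were tested in triplicate, top final concentration 10 uM, in 3-fold serial dilutions, for 72 h at 5% CO2. Viability was read by Alamar Blue (10% v/v, final 5 h), fluorescence ex/em 530/590 nm.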

In assay [3] the test system is CCRF-CEM. Description: Inhibition of human T-lymphoblast CEM cell (ATCC) proliferation; At this concentration no inhibition was observed. The assay is classed as functional, cell-based.
Assay [4] addresses Inosine-5'-monophosphate dehydrogenase 1 (Homo sapiens, UniProt P20839). Description: Inhibitory activity of compound was evaluated against the Inosine-5'-monophosphate dehydrogenase 1.
Assay [5] addresses T1, Inosine-5'-monophosphate dehydrogenase 2. Description: Inhibitory activity of compound was evaluated against the inosine monophosphate dehydrogenase -II (IMPDH-II) enzyme. An outline of the steps: as §1

Inosine-5'-monophosphate dehydrogenase 1, sequence (P20839 whole entry): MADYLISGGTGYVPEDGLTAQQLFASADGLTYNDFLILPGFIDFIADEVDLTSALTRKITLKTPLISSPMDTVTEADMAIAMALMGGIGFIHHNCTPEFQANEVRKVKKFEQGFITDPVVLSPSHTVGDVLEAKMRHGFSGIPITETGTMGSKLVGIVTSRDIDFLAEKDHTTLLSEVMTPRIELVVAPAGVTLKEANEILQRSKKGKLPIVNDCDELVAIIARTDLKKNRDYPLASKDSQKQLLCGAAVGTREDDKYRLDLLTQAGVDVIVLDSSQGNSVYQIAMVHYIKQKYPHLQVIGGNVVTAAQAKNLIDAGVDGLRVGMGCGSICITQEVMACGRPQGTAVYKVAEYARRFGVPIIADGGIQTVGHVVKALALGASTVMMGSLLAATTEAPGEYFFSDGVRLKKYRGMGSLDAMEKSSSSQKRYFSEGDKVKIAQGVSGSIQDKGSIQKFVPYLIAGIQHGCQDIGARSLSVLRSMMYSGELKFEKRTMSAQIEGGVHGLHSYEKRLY

For the molecule `COc1cc(NC(=O)c2cc3ccccc3n2C)ccc1-c1cnco1`, the figures for the 50% inhibitory concentration (IC50) in assay [1] and in assay [2] were 130 nM and 7700 nM, respectively.
`COc1cc(NC(=O)c2ccc(C)c(C)c2)ccc1-c1cnco1`: the IC50 in assay [1] was 260 nM; in assay [3], over 1000 nM.
In the same order, the values of `COc1cc(NC(=O)/C=C/c2cccc(C)c2)ccc1-c1cnco1` are 590 nM and over 1000 nM.
In the same order, the values of `COc1cc(NC(=O)c2cccs2)ccc1-c1cnco1` are 810 nM and over 1000 nM.
Take `COc1ccccc1/C=C\C(=O)Nc1ccc(-c2cnco2)c(OC)c1`: the IC50 is 960 nM in assay [1] and over 1000 nM in assay [3].
In the case of `COc1cc(NC(=O)/C=C/c2cccnc2)ccc1-c1cnco1`, the IC50 was 210 nM in assay [1] and over 1000 nM in assay [3].
`COc1cc(NC(=O)c2cc3ccccc3[nH]2)ccc1-c1cnco1`: the values for the half-maximal inhibitory concentration (IC50) in assay [1], in assay [3] and in assay [4] were 110 nM, over 1000 nM and over 1000 nM, respectively.
For the molecule `COc1cc(NC(=O)c2[nH]nc3ccccc23)ccc1-c1cnco1`, the IC50 in assay [1] and in assay [3] was over 1000 nM throughout.
Turning to `COc1cc(NC(=O)c2occc2C)ccc1-c1cnco1`, the concentration for half-maximal inhibition (IC50) in assay [1] and in assay [3] was over 1000 nM in each case.
As to `COc1cc(NC(=O)c2c[nH]c3ccccc23)ccc1-c1cnco1`, the half-inhibitory concentration (IC50) in assay [1] is over 3000 nM; in assay [3], over 1000 nM.
As for `COc1cc(NC(=O)/C=C/c2cccs2)ccc1-c1cnco1`, the 50% inhibitory concentration (IC50) in assay [1] is 66 nM; in assay [3], over 1000 nM.
In the same order, the values of `COc1cc(NC(=O)c2ccc(-c3ccccn3)s2)ccc1-c1cnco1` are 870 nM and over 1000 nM.
On to `COc1cc(NC(=O)/C=C/c2ccncc2)ccc1-c1cnco1`, for which the IC50 is 57 nM in assay [1] and 8700 nM in assay [2].
For the molecule `COc1cc(NC(=O)/C=C/c2cccc(Cl)c2)ccc1-c1cnco1`, the values for the IC50 in assay [1] and in assay [3] were 300 nM and over 1000 nM, respectively.
In the same order, the values of `COc1cc(NC(=O)/C=C/c2ccccc2F)ccc1-c1cnco1` are 740 nM and over 1000 nM.
For the molecule `COc1cc(NC(=O)c2ccc3[nH]ccc3c2)ccc1-c1cnco1`, the IC50 was 630 nM in assay [1] and over 1000 nM in assay [3].
Regarding `COc1cc(NC(=O)/C=C/c2cccc(F)c2)ccc1-c1cnco1`, the IC50 in assay [1] was 200 nM; in assay [3], over 1000 nM.
In the case of `COc1cc(NC(=O)/C=C/c2ccccc2)ccc1-c1cnco1`, the 50% inhibitory concentration (IC50) is 73 nM in assay [1] and over 1000 nM in assay [3].
Regarding `COc1ccccc1/C=C/C(=O)Nc1ccc(-c2cnco2)c(OC)c1`, the IC50 is 110 nM in assay [1] and over 1000 nM in assay [3].
On to `COc1cc(NC(=O)c2cc3ccccc3o2)ccc1-c1cnco1`, for which the IC50 in assay [1] was 210 nM; in assay [3] it was over 1000 nM.
On to `COc1cc(NC(=O)/C=C/c2ccco2)ccc1-c1cnco1`, for which the IC50 in assay [1] came to 28 nM; in assay [2], 6600 nM.
As for `COc1cc(NC(=O)c2ccc(C(C)(C)C)o2)ccc1-c1cnco1`, the results for the half-maximal inhibitory concentration (IC50) in assay [1] and in assay [3] were 130 nM and over 1000 nM, respectively.
With `COc1cc(NC(=O)/C=C/c2ccccc2Cl)ccc1-c1cnco1`, the IC50 in assay [1] is 60 nM; in assay [3], over 1000 nM.
For the molecule `COc1cc(NC(=O)Cc2ccccc2)ccc1-c1cnco1`, the IC50 in assay [1] was 970 nM; in assay [3] it was over 1000 nM.
For `COc1cc(NC(=O)Nc2cccc(C)c2)ccc1-c1cnco1`, the IC50 in assay [3] was over 1000 nM.
For `COc1cc(NC(=O)c2cc(C)c(C)o2)ccc1-c1cnco1`, the half-maximal inhibitory concentration (IC50) in assay [1] was 540 nM; in assay [3] it was over 1000 nM.
Take `COc1cc(NC(=O)/C=C/c2ccc(F)cc2)ccc1-c1cnco1`: the IC50 is 120 nM in assay [1] and over 1000 nM in assay [3].
`COc1cc(NC(=O)/C=C/c2c(C)cc(F)cc2C)ccc1-c1cnco1`: the half-maximal inhibitory concentration (IC50) in assay [1] was 75 nM; in assay [3], over 1000 nM.
For the molecule `COc1cc(NC(=O)/C=C/c2ccc(Cl)cc2)ccc1-c1cnco1`, the half-inhibitory concentration (IC50) was 230 nM in assay [1] and over 1000 nM in assay [3].
In the case of `COc1cc(NC(=O)/C=C/c2ccccc2C)ccc1-c1cnco1`, the figures for the IC50 in assay [1] and in assay [3] were 35 nM and over 1000 nM, respectively.
In the same order, the values of `COc1cc(NC(=O)/C=C/c2c[nH]c3ccccc23)ccc1-c1cnco1` are 410 nM and over 1000 nM.
In the same order, the values of `COc1cc(NC(=O)c2cc3ccccc3s2)ccc1-c1cnco1` are 170 nM and over 1000 nM.
For the molecule `COc1cc(NC(=O)/C=C/c2ccc3ccccc3n2)ccc1-c1cnco1`, the IC50 in assay [1] is 630 nM; in assay [3], over 1000 nM.
Take `COc1cc(NC(=O)/C=C/c2ccc(C)cc2)ccc1-c1cnco1`: the 50% inhibitory concentration (IC50) in assay [1] is 210 nM; in assay [3] it was over 1000 nM.
Take `COc1cc(NC(=O)c2ccccc2)ccc1-c1cnco1`: the values for the IC50 in assay [5] and in assay [3] were 630 nM and over 1000 nM, respectively.
In the case of `COc1cc(NC(=O)c2cccn2C)ccc1-c1cnco1`, the IC50 is 890 nM in assay [1] and over 1000 nM in assay [3].
In the case of `COc1cc(NC(=O)c2ccco2)ccc1-c1cnco1`, the values for the IC50 in assay [1] and in assay [3] were 2500 nM and over 1000 nM, respectively.
For the molecule `COc1cc(NC(=O)c2ccc3c(c2)OCO3)ccc1-c1cnco1`, the figures for the IC50 in assay [1] and in assay [3] were 330 nM and over 1000 nM, respectively.
Regarding `COc1cc(NC(=O)c2cc3ccccn3c2)ccc1-c1cnco1`, the results for the IC50 in assay [1] and in assay [3] were 140 nM and over 1000 nM, respectively.
Consider `COc1cc(NC(=O)c2ccc(C)s2)ccc1-c1cnco1`, for which the half-maximal inhibitory concentration (IC50) in assay [1] stood at 110 nM; in assay [2] it was 8800 nM.
